According to ChEMBL document CHEMBL3627690, “Scaffold-Hopping and Structure-Based Discovery of Potent, Selective, And Brain Penetrant N-(1H-Pyrazol-3-yl)pyridin-2-amine Inhibitors of Dual Leucine Zipper Kinase (DLK, MAP3K12)” (J Med Chem, 2015):

Columns and labels:
[1] = biological target: Ribosomal protein S6 kinase beta-1 (Homo sapiens) (UniProt P23443); test: Inhibition of p70S6K (unknown origin) at 1 uM by FRET method
Method in brief: (§1)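 Single-point screen at 1 uM against a panel of 58 representative kinases. Readout was labeled-peptide phosphorylation by FRET (Z′-LYTE), using the vendor's protocols.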

[2] = biological target: Dual specificity mitogen-activated protein kinase kinase 4 (Homo sapiens, UniProt P45985); test: Inhibition of MKK4 (unknown origin) using KFMMTPpYVVTR substrate incubated for 1 hr measured by MpTPpYV probe-based fluorescence polarization assay
Chain of Dual specificity mitogen-activated protein kinase kinase 4 (P45985 whole entry): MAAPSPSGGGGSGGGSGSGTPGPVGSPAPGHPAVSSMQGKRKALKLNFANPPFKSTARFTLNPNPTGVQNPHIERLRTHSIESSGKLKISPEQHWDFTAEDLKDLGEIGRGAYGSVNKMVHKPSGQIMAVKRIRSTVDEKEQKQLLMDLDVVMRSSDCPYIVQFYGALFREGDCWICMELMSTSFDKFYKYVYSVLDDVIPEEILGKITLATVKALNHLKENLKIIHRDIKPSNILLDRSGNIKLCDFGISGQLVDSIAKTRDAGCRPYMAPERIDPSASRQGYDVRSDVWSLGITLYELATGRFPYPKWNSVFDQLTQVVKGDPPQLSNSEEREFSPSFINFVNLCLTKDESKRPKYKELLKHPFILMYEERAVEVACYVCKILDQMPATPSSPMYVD
Method in brief: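 MKK4 at 30 nM was incubated with 100 µM KFMMTPpYVVTR peptide, 5 µM ATP and 3.3 nM fluorescent MpTPpYV probe. Buffer was 50 mM HEPES pH 7.5 with 5 mM MgCl2 and 10 mM DTT. Reaction ran 1 h at 23 °C, was stopped with EDTA plus anti-phospho-JNK antibody, and read by FP (ex 633/em 670 nm). Activity was normalized to the positive control.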

[3] = biological target: Mitogen-activated protein kinase kinase kinase 10 (Homo sapiens, UniProt Q02779); details: 1 uM
[4] = biological target: Receptor-type tyrosine-protein kinase FLT3 (Homo sapiens) (UniProt P36888); details: 1 uM
Chain of Receptor-type tyrosine-protein kinase FLT3 (Homo sapiens) (P36888 whole entry): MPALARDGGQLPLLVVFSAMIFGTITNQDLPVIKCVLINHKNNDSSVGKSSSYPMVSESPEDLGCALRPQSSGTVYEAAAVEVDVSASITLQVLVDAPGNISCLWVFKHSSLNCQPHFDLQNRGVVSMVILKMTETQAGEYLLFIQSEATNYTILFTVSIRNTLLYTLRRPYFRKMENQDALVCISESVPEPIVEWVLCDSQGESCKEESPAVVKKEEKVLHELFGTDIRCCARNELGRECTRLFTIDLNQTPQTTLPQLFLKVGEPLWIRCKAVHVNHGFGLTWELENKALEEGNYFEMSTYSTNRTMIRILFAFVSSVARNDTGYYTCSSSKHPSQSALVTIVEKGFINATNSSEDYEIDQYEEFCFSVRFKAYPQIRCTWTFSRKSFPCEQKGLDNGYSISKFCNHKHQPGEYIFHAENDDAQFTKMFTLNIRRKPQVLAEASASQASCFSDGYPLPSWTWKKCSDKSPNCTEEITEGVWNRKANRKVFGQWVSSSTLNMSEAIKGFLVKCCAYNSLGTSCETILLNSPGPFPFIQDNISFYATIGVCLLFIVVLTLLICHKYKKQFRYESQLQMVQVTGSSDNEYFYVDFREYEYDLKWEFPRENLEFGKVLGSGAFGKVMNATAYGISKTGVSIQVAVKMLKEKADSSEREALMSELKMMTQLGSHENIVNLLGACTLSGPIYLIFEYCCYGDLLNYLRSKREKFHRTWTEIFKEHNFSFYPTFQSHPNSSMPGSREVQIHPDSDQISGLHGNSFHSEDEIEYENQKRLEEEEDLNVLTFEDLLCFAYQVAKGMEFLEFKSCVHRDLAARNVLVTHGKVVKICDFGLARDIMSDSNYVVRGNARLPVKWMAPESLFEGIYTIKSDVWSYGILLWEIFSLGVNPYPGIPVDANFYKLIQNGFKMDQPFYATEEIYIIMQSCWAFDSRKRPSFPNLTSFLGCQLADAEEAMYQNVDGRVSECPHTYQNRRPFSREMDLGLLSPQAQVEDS

[5] = Cmax in mouse at 50 mg/kg, po; assay type: ADME, organism-based; design: dose 50 mg/kg, route oral; details: in vivo
Method in brief: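 C57/Bl6 mice were given a single 50 mg/kg oral dose as an MCT suspension. Plasma was sampled over 0–6 h for Cmax, Tmax and AUC0–6h.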

[6] = biological target: Angiopoietin-1 receptor (Homo sapiens) (UniProt Q02763); test: Inhibition of Tie2 (unknown origin) at 1 uM by FRET method; method in brief: as §1
[7] = biological target: T1, Mitogen-activated protein kinase kinase kinase 12 (Homo sapiens, UniProt Q12852); test: Inhibition of Dox inducible human DLK transfected in HEK293 cells assessed as reduction in JNK phosphorylation incubated for 5.5 hrs measured by Hoechst 33342 staining based imaging analysis; assay type: cell-based
T1 sequence (Q12852 whole entry): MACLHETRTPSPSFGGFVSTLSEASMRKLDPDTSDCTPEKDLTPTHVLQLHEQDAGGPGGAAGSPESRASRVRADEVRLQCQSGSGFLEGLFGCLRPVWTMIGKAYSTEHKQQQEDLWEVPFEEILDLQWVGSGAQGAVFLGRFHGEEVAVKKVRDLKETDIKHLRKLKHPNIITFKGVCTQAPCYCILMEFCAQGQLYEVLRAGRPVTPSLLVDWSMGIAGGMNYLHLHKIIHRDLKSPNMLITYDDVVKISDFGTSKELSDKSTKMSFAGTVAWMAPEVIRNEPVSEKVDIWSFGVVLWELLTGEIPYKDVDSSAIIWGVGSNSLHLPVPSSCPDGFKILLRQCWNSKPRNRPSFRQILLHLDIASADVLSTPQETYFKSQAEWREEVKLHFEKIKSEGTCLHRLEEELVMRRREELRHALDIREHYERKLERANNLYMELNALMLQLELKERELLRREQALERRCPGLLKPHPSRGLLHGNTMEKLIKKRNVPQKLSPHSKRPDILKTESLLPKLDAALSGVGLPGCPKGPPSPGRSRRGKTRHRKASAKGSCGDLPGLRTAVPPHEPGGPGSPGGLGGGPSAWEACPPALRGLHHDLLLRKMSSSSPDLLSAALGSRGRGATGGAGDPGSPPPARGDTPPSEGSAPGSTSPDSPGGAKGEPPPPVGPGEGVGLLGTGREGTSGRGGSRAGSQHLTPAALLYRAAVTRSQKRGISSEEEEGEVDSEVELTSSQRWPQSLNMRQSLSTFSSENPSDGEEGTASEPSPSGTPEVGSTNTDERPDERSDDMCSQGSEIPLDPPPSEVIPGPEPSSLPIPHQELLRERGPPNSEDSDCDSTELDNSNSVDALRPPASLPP

[8] = biological target: Mitogen-activated protein kinase 3 (Homo sapiens) (UniProt P27361); test: Inhibition of ERK1 (unknown origin) at 1 uM by FRET method
Method in brief: (§2)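 SelectScreen panel of 58 kinases, each tested at a single 1 µM compound concentration. Read-out was Z′-LYTE FRET of labeled peptide phosphorylation, run by the vendor's protocols, reported as percent inhibition.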

[9] = biological target: Tyrosine-protein kinase SYK (Homo sapiens) (UniProt P43405); test: Inhibition of Syk (unknown origin) at 1 uM by FRET method; method in brief: as §1
[10] = biological target: Casein kinase II subunit alpha (Homo sapiens) (UniProt P68400); test: Inhibition of CK2alpha1 (unknown origin) at 1 uM by FRET method; method in brief: as §2
[11] = biological target: High affinity nerve growth factor receptor (Homo sapiens, UniProt P04629); test: Inhibition of TrkA (unknown origin) at 1 uM by FRET method; method in brief: as §1
[12] = biological target: Non-receptor tyrosine-protein kinase TYK2 (Homo sapiens) (UniProt P29597); test: Inhibition of TYK2 (unknown origin) at 1 uM by FRET method; method in brief: as §1
[13] = biological target: CDK8/Cyclin C (Homo sapiens) (UniProt P49336+P24863); test: Inhibition of […]/cyclinC (unknown origin) at 1 uM by FRET method; assay type: protein-complex assay; method in brief: as §2
[14] = tested on: Rattus norvegicus; test: Dose normalized free AUC in rat at 0.4 or 1 mg/kg, iv and 1 or 5 mg/kg, po; details: in vivo
[15] = biological target: RAC-alpha serine/threonine-protein kinase (Homo sapiens) (UniProt P31749); test: Inhibition of AKT1 (unknown origin) at 1 uM by FRET method; method in brief: as §2
[16] = biological target: MAP kinase-activated protein kinase 2 (Homo sapiens) (UniProt P49137); test: Inhibition of MAPKAPK2 (unknown origin) at 1 uM by FRET method; method in brief: as §2
Chain of MAP kinase-activated protein kinase 2 (Homo sapiens) (P49137 whole entry, looked up): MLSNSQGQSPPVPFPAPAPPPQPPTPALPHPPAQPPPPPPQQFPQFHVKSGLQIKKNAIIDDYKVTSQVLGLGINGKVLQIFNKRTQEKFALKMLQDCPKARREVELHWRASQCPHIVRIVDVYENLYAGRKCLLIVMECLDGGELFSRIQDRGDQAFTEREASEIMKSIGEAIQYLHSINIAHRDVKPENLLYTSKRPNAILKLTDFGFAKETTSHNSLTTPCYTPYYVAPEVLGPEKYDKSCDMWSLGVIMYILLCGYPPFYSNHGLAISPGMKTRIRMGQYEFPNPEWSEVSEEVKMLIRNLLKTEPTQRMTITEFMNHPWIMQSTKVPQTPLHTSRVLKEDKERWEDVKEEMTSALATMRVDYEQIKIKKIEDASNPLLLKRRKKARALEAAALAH

[17] = biological target: Macrophage colony-stimulating factor 1 receptor (Homo sapiens, UniProt P07333); test: Inhibition of CSF1R (unknown origin) by FRET method
[18] = biological target: BDNF/NT-3 growth factors receptor (Homo sapiens, UniProt Q16620); test: Inhibition of TrkB (unknown origin) by FRET method
Chain of BDNF/NT-3 growth factors receptor (Q16620 whole entry): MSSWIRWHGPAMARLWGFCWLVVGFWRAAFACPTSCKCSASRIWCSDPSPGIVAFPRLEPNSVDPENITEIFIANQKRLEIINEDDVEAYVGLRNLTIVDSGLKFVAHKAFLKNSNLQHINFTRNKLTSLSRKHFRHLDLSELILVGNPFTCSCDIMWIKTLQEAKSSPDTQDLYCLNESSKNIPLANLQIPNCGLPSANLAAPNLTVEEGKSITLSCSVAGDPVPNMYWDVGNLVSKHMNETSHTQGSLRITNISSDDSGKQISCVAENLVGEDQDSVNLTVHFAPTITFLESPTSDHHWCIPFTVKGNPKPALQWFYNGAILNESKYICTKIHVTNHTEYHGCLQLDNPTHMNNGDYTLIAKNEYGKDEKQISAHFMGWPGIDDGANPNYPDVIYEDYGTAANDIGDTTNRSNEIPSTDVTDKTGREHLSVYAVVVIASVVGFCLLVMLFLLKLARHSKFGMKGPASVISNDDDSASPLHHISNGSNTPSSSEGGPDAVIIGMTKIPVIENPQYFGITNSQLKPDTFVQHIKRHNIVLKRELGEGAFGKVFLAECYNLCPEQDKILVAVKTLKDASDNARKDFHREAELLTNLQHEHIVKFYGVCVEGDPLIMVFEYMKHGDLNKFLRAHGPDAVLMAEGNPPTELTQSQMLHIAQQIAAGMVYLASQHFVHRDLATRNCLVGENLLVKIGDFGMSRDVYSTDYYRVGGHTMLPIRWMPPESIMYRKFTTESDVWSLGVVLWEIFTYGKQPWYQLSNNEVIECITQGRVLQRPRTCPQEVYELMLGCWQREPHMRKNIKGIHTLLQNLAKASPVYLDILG
Method in brief: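 Biochemical IC50 determination from a 10-point dose-response in an enzymatic Z′-LYTE assay. Labeled-peptide phosphorylation was read by FRET under the vendor's protocols.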

[19] = biological target: Tyrosine-protein kinase JAK3 (Homo sapiens) (UniProt P52333); test: Inhibition of JAK3 (unknown origin) at 1 uM by FRET method; method in brief: as §2
Chain of Tyrosine-protein kinase JAK3 (Homo sapiens) (P52333 whole entry, the tested form may be a part): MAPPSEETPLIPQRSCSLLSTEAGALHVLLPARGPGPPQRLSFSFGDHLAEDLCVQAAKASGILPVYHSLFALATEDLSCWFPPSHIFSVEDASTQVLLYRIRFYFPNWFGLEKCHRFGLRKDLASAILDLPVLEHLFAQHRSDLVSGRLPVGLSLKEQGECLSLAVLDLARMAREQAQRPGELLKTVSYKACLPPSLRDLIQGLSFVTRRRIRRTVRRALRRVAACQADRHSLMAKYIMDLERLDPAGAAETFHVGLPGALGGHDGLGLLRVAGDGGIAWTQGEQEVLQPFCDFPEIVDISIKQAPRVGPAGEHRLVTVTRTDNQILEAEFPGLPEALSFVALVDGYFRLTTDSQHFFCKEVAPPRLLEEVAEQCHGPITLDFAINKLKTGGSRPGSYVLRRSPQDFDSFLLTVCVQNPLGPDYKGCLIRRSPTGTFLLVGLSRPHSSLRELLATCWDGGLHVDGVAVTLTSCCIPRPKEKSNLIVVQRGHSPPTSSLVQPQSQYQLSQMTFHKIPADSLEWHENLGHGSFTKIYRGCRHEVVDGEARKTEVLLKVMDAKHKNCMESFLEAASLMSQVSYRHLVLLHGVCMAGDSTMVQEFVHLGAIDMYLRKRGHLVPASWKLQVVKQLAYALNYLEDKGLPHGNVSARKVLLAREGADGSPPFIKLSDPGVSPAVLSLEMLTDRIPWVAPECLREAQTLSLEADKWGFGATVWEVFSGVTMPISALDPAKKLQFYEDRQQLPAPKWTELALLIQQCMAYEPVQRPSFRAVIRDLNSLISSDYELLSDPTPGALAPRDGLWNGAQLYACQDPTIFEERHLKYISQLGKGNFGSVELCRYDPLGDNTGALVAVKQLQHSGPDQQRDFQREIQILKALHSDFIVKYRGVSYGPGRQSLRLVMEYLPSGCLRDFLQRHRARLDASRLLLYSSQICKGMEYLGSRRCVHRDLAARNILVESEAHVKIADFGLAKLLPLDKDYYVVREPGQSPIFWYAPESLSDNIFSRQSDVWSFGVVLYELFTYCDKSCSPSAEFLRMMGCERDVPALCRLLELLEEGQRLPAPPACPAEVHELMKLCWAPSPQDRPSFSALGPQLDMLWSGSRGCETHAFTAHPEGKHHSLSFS

[20] = biological target: T1, Mitogen-activated protein kinase kinase kinase 12; test: Inhibition of N-terminally GST- tagged human DLK catalytic domain (1 to 520 amino acids) using N-terminally HIS-tagged MKK4 K131M as substrate incubated for 60 mins by TR-FRET assay
[21] = biological target: Mitogen-activated protein kinase 8 (Homo sapiens, UniProt P45983); test: Inhibition of JNK1 (unknown origin) by FRET method
Method in brief: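 JNK1, JNK2 and JNK3 IC50 values came from a 10-point dose–response enzymatic assay.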

[22] = biological target: Tyrosine-protein kinase BTK (Homo sapiens) (UniProt Q06187); test: Inhibition of BTK (unknown origin) at 1 uM by FRET method; method in brief: as §2
Chain of Tyrosine-protein kinase BTK (Homo sapiens) (Q06187 whole entry): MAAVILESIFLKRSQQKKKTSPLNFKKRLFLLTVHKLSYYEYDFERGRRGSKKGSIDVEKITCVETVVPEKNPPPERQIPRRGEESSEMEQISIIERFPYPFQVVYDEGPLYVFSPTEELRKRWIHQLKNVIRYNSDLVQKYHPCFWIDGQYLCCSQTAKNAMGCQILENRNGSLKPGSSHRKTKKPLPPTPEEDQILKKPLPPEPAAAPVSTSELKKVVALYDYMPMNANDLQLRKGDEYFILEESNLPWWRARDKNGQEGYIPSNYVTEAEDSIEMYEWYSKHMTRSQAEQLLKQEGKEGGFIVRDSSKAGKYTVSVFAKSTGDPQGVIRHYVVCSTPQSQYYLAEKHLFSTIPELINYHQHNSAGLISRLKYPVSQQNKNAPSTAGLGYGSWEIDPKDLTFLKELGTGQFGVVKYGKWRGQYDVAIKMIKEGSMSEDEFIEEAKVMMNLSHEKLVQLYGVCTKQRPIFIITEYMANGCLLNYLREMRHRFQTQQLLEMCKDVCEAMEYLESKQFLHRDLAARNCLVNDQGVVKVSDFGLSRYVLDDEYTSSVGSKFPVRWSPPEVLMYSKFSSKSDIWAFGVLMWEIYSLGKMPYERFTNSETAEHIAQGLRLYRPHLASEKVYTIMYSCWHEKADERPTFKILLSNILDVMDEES

Chain of Ribosomal protein S6 kinase beta-1 (Homo sapiens) (P23443 whole entry, looked up): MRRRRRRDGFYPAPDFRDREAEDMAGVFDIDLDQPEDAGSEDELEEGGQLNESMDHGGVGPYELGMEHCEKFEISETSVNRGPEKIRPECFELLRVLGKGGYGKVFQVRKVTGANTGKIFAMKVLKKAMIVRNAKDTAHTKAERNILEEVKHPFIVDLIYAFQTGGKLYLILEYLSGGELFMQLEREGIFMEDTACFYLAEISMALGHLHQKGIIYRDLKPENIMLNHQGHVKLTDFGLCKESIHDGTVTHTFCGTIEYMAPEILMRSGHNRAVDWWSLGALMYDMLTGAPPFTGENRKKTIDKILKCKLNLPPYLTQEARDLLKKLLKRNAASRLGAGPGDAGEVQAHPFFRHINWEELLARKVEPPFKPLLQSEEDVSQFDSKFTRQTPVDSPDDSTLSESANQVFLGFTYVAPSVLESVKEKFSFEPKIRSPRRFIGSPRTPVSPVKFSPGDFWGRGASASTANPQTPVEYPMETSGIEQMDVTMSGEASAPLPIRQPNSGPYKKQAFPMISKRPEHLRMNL

- inhibition [1]: 0.8%
- IC50 [2]: > 5 µM
- inhibition [3]: 1.6%
- inhibition [4]: 65.4%
- Cmax [5]: 5.9 µM
- inhibition [6]: 1.8%
- IC50 [7]: 536 nM
- inhibition [8]: 0.6%
- inhibition [9]: 41.2%
- inhibition [10]: 1.3%
- inhibition [11]: 63.3%
- inhibition [12]: 25.6%
- inhibition [13]: 11.6%
- fAUC/dose [14]: 0.03 kg·h/L
- inhibition [15]: -3.6%
- inhibition [16]: 6.7%
- IC50 [17]: 57 nM
- IC50 [18]: 1190 nM
- inhibition [19]: 12.5%
- Ki [20]: 42 nM
- IC50 [21]: 1040 nM
- inhibition [22]: 32.4%
SMILES: N#Cc1ccnc(Nc2cc(C3CCN(C4COC4)CC3)n(C3CCCC3)n2)c1
